The test system of data set [1] is Escherichia coli. In words: Antibacterial activity against Escherichia coli ATCC 25922 at 1:8 dilution incubated for 24 hrs by disc diffusion method. The data set is classed as functional, organism-based. The method, boiled down: (§1)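 Kirby-Bauer disc diffusion. 6 mm paper discs are loaded with 20 µL of the 1:8 (2.81 mg/mL) or 1:128 (0.17 mg/mL) dilution, dried 30 min and stored at 4–8 °C. A lawn of about 5.0×10^5 CFU/mL is swabbed onto Mueller–Hinton agar with the plate spinning. Plates are incubated 24 h at 37 °C and the inhibition zone is measured in mm by digital caliper.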
On the technique in general: In agar diffusion tests the substance spreads into inoculated agar from a disc or well.

For data set [2], the system named is Pseudomonas aeruginosa. In words: Antibacterial activity against Pseudomonas aeruginosa ATCC 27853 at 1:8 dilution incubated for 24 hrs by disc diffusion method. The data set is classed as functional, organism-based. In a few lines: as §1
In data set [3] the test system is Escherichia coli. Put plainly: Antibacterial activity against Escherichia coli ATCC 25922 at 1:128 dilution incubated for 24 hrs by disc diffusion method. The data set is classed as functional, organism-based. In a few lines: as §1
The test system of data set [4] is Erythrocyte. In words: Induction of hemolysis in RBC (unknown origin) at higher concentration. The data set is classed as cell-based.
In data set [5] the test system is Erythrocyte. Put plainly: Induction of hemolysis in RBC (unknown origin) at lower concentration. The data set is classed as cell-based.
Data set [6] deals with Pseudomonas aeruginosa. In words: Antibacterial activity against Pseudomonas aeruginosa ATCC 27853 assessed as reduction in bacterial growth incubated for 24 hrs by turbidity based analysis. The data set is classed as functional. In a few lines: (§2)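 Broth microdilution in Mueller–Hinton broth. Agents start from 4.5% stocks and are diluted two-fold in deionized water. Final well range is 22.5 to 0.02 mg/mL; inoculum is about 5.0×10^5 CFU/mL from 18–24 h SBA colonies. Plates are incubated 18–24 h at 37 °C in ambient air at 100 rpm. MIC is the lowest concentration giving a clear well on mirrored 3X visual reading.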

In data set [7] the test system is Staphylococcus aureus. In words: Antibacterial activity against Staphylococcus aureus ATCC 29213 assessed as reduction in bacterial growth incubated for 24 hrs by turbidity based analysis. The data set is classed as functional. The method, boiled down: as §2
Data set [8] deals with Escherichia coli. Put plainly: Antibacterial activity against Escherichia coli ATCC 25922 assessed as reduction in bacterial growth incubated for 24 hrs by turbidity based analysis. The data set is classed as functional. The method, boiled down: as §2
The test system of data set [9] is Pseudomonas aeruginosa. Put plainly: Antibacterial activity against Pseudomonas aeruginosa ATCC 27853 at 1:128 dilution incubated for 24 hrs by disc diffusion method. The data set is classed as functional, organism-based. The method, boiled down:
as §1

Data set [10] has as its system Escherichia coli. Put plainly: Bactericidal activity against Escherichia coli ATCC 25922 incubated for 24 hrs followed by transferring and culturing on SBA plate and measured after 18 to 24 hrs by agar plate based analysis. The data set is classed as functional. Particulars: time 42-48 hrs. In a few lines: (§3)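 After 24 h of microdilution (about 5.0×10^5 CFU/mL, Mueller–Hinton broth, 37 °C, 100 rpm), 100 µL from each clear well, including the MIC well, is spread on 5% sheep blood agar. Plates are incubated 18–24 h at 37 °C. MBC is the first concentration giving zero colonies.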

Data set [11] deals with Staphylococcus aureus. Put plainly: Antibacterial activity against Staphylococcus aureus ATCC 29213 assessed as zone of inhibition at 1:128 dilution incubated for 24 hrs by disc diffusion method. The data set is classed as functional. In a few lines:
as §1

Data set [12] relates to Pseudomonas aeruginosa. In words: Potency index, ratio of MIC of BacDown QAC to MIC of compound for antibacterial activity against Pseudomonas aeruginosa ATCC 27853 assessed as reduction in bacterial growth incubated for 24 hrs by turbidity based analysis. The data set is classed as functional.
For data set [13], the system named is Staphylococcus aureus. In words: Antibacterial activity against Staphylococcus aureus ATCC 29213 assessed as zone of inhibition at 1:8 dilution incubated for 24 hrs by disc diffusion method. The data set is classed as functional. In a few lines:
as §1

Data set [14] concerns Staphylococcus aureus. Put plainly: Potency index, ratio of MIC of BacDown QAC to MIC of compound for antibacterial activity against Staphylococcus aureus ATCC 29213 assessed as reduction in bacterial growth incubated for 24 hrs by turbidity based analysis. The data set is classed as functional.
Data set [15] has as its system Staphylococcus aureus. Put plainly: Bactericidal activity against Staphylococcus aureus ATCC 29213 incubated for 24 hrs followed by transferring and culturing on SBA plate and measured after 18 to 24 hrs by agar plate based analysis. Particulars: time 42-48 hrs. The data set is classed as functional. In a few lines: as §3
In data set [16] the test system is Pseudomonas aeruginosa. In words: Bactericidal activity against Pseudomonas aeruginosa ATCC 27853 incubated for 24 hrs followed by transferring and culturing on SBA plate and measured after 18 to 24 hrs by agar plate based analysis. The data set is classed as functional. Particulars: time 42-48 hrs. The method, boiled down:
as §3

Data set [17] deals with Escherichia coli. In words: Potency index, ratio of MIC of BacDown QAC to MIC of compound for antibacterial activity against Escherichia coli ATCC 25922 assessed as reduction in bacterial growth incubated for 24 hrs by turbidity based analysis. The data set is classed as functional.

The source made the active and inactive calls. Bounds are passed on as bounds.

On to `CCCCCCCCCCCCCCCC[N+](C)(C)[BH2-][N+](C)(C)C.I`, for which the result with Escherichia coli [1], in the data set on Pseudomonas aeruginosa [2], in the data set on Escherichia coli [3] and in the data set on Pseudomonas aeruginosa [9] was inactive. Also, the figures for the Activity entry in the data set on Erythrocyte [4] and in the data set with Erythrocyte [5] were “Toxic” and “Non-Toxic”, respectively. Moreover, the MIC in the data set with Pseudomonas aeruginosa [6], in the data set with Staphylococcus aureus [7] and in the data set on Escherichia coli [8] was greater than 22500 µg/mL throughout.

For the compound `CCCCCCCCCCCCCCCC[N+](C)(C)[BH2-][N+](C)(C)Cc1ccccc1.I`, the MBC against Escherichia coli [10] was 40 µg/mL; against Staphylococcus aureus [15], 40 µg/mL; against Pseudomonas aeruginosa [16], 170 µg/mL. For the same compound, the “inhibition zone (IZ)” value in the data set on Staphylococcus aureus [11] is on record as 7.6 mm; in the data set on Staphylococcus aureus [13], 14.8 mm. Besides, the result in the data set on Escherichia coli [1], in the data set on Pseudomonas aeruginosa [2], in the data set with Escherichia coli [3] and in the data set on Pseudomonas aeruginosa [9] was inactive. Moreover, the Ratio came to 8 in the data set with Pseudomonas aeruginosa [12], 4 in the data set with Staphylococcus aureus [14] and 4 in the data set with Escherichia coli [17]. The Activity entry with Erythrocyte [4] is listed as “Toxic”; in the data set with Erythrocyte [5] it was “Non-Toxic”. Also, the minimal inhibitory concentration (MIC) in the data set on Pseudomonas aeruginosa [6] was 170 µg/mL; with Staphylococcus aureus [7], 20 µg/mL; in the data set with Escherichia coli [8], 40 µg/mL.

Broadly, the MIC is the lowest concentration that inhibits growth of the organism. For orientation: MBC means the smallest concentration meeting the test's criterion for killing.

These data come from ChEMBL document CHEMBL4732156, “Novel boronium salt exhibits substantial antibacterial activity when compared to a commercial quaternary ammonium disinfectant” (Bioorg Med Chem Lett, 2021).
